The results in this text go back to ChEMBL document CHEMBL5712893, “Multiple Histone Lysine Methyltransferases Are Required for the Establishment and Maintenance of HIV-1 Latency” (2017).

Active and inactive are the calls of the source. The rule behind the calls is not given here.

The subject of experiment [1] is Human immunodeficiency virus 1. The experiment is described as follows: Antiviral activity against HIV-1 in human Jurkat T cells assessed as reduction GFP positive cells at 1 uM for 18 hrs. It is filed as functional, organism-based. The method in brief:
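Jurkat E6 cells pretreated overnight with inhibitor (5 µM; DZNep 5 or 10 µM; phenelzine 250 µM), washed twice with PBS, then spinoculated with VSV-G-pseudotyped HIV-1 (d2EGFP-Nef). Three days later, silent proviruses induced with 1 µM SAHA for 18 h. d2EGFP measured by FACS. Relative silencing is the % silent virus (SAHA-stimulated minus untreated GFP+), divided by scrambled/untreated control. Two independent experiments, SEM.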

The test system of experiment [2] is Human immunodeficiency virus 1. The experiment is described as follows: Reactivation of HIV-1 infected in human Jurkat cells at 1 uM measured after 7 days by FACS analysis relative to control. It is filed as functional. The conditions noted are these: time 7 day. The method in brief: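 E4 Jurkat cells carrying latent d2EGFP HIV-1, infected with shRNA or CRISPR-Cas9 lentivirus. Seven days post-infection, stimulated overnight with SAHA (1 µM), anti-CD3 (0.125 µg/ml) plus anti-CD28 (1 µg/ml), or TNF-α (1 ng/ml). d2EGFP-positive cells quantified by FACS. Three separate experiments, SEM.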

Experiment [3] has as its system Human immunodeficiency virus 1. The experiment is described as follows: Reactivation of latent proviruses in human Th17 cells infected with HIV-1 assessed as Nef and pSer175-CDK9 levels at 100 nM after 72 hrs by FACS analysis. The format is functional. The method in brief:
(§1)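 Th17 cells exposed to inhibitor (100 nM) for 72 h, then infected with HIV-1. Infected cells kept under low-cytokine conditions to enter quiescence, with drug replenished every 72 h. On day 26, cells washed free of drug and induced with CD3/CD28 beads, IL-15 (50 ng/ml) or ConA (5 µg/ml). Nef and pSer175-CDK9 read by FACS; DMSO-pretreated control.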

Experiment [4] has as its system Human immunodeficiency virus 1. The experiment is described as follows: Reactivation of HIV-1 latent proviruses in Th17 resting memory T cells by measuring pSer175 CDK9 level treated at 1 uM for 96 hrs by FACS analysis (reference value: 0.76%). It is filed as functional. Put shortly:
(§2)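 Naive CD4+ T cells from healthy-donor PBMCs were activated with CD3/CD28 beads, polarized to Th17, and infected with VSV-G-pseudotyped Nef+ HIV-1 expressing CD8a-d2EGFP. Infected cells were CD8a-selected and made quiescent for 2 weeks in IL-2 (15 IU/ml) plus IL-23 ([…]). Cells were then exposed to compound for 96 h. Nef and pSer175-CDK9 were read by FACS, and viability by propidium iodide.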

Experiment [5] relates to Human immunodeficiency virus 1. The experiment is described as follows: Reactivation of quiescent HIV-1 infected in human Th17 cells stimulated by IL-15 treated at 100 nM for 72 hrs followed by viral infection replenishment of drug medium every 72 hrs for 26 days by FACS analysis relative to control. It is filed as functional. Put shortly:
as §1

Experiment [6] deals with Human immunodeficiency virus 1. The experiment is described as follows: Reactivation of HIV-1 latent proviruses in Th17 resting memory T cells after PRC2 KD infected with vesicular stomatitis virus G-pseudotyped HIV-1 at 10 nM by FACS analysis. The format is functional. The method in brief:
as §2

Experiment [7] has as its system Human immunodeficiency virus 1. The experiment is described as follows: Reactivation of HIV-1 latent proviruses in Th17 resting memory T cells by measuring pSer175 CDK9 level treated at 100 nM for 96 hrs by FACS analysis (reference value: 0.76%). The format is functional. Put shortly: as §2
The subject of experiment [8] is Human immunodeficiency virus 1. The experiment is described as follows: Reactivation of HIV-1 latent proviruses in Th17 resting memory T cells by measuring pSer175 CDK9 level treated at 10 nM for 96 hrs by FACS analysis (reference value: 0.76%). It is filed as functional.
Experiment [9] concerns Human immunodeficiency virus 1. The experiment is described as follows: Reactivation of HIV-1 latent proviruses in Th17 resting memory T cells by measuring pSer175 CDK9 level treated at 10 nM for 96 hrs by FACS analysis (reference value: 1.59%). It is filed as functional.
The subject of experiment [10] is Human immunodeficiency virus 1. The experiment is described as follows: Reactivation of HIV-1 latent proviruses in Th17 resting memory T cells by measuring pSer175 CDK9 level treated at 1 uM for 96 hrs by FACS analysis (reference value: 1.59%). It is filed as functional. The method in brief:
as §2

Experiment [11] concerns Human immunodeficiency virus 1. The experiment is described as follows: Reactivation of HIV-1 latent proviruses in Th17 resting memory T cells by measuring pSer175 CDK9 level treated at 100 nM for 96 hrs by FACS analysis (reference value: 1.59%). It is filed as functional. Put shortly:
as §2

In experiment [12] the test system is Human immunodeficiency virus 1. The experiment is described as follows: Reactivation of HIV-1 latent proviruses in Th17 resting memory T cells after PRC2 KD infected with vesicular stomatitis virus G-pseudotyped HIV-1 at 100 nM by FACS analysis relative to control. The format is functional. The method in brief: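 Th17 cells were pretreated with 100 nM compound for 72 h, then infected with VSV-G-pseudotyped HIV-1 and cultured under low-cytokine conditions to force quiescence, with drug replenished every 72 h. On day 26 the drug was washed out and cells were induced with CD3/CD28 beads, IL-15 (50 ng/ml) or ConA (5 µg/ml). Nef and pSer175-CDK9 were read by FACS against DMSO-pretreated cells.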

Experiment [13] relates to Human immunodeficiency virus 1. The experiment is described as follows: Reactivation of HIV-1 latent proviruses in Th17 resting memory T cells by measuring pSer175 CDK9 level treated at 100 nM for 96 hrs by FACS analysis (reference value: 1.07%). The format is functional.
In experiment [14] the test system is Human immunodeficiency virus 1. The experiment is described as follows: Reactivation of HIV-1 latent proviruses in Th17 resting memory T cells by measuring pSer175 CDK9 level treated at 10 nM for 96 hrs by FACS analysis (reference value: 1.07%). The format is functional.
Experiment [15] concerns Human immunodeficiency virus 1. The experiment is described as follows: Reactivation of HIV-1 latent proviruses in Th17 resting memory T cells by measuring pSer175 CDK9 level treated at 1 uM for 96 hrs by FACS analysis (reference value: 1.07%). It is filed as functional. The method in brief:
as §2

Turning to `O=C(CCCCCCC(=O)Nc1ccccc1)NO` [VORINOSTAT], in [1], the result was Active. Besides, the Activity in experiment [2] was about 30%.
For `CCN(c1cc(-c2ccc(CN3CCOCC3)cc2)cc(C(=O)NCc2c(C)cc(C)[nH]c2=O)c1C)C1CCOCC1` [TAZEMETOSTAT], the Activity is reported as about 10% in experiment [3]; 27.81% in experiment [4]; 40% in experiment [5]; 20% in [6]; 29.17% in experiment [7]; 16.28% in [8].
As to `COc1cc2c(NC3CCN(C(C)C)CC3)nc(C3CCCCC3)nc2cc1OCCCN1CCCC1`, the Activity in [9] was 22.84%; in experiment [3] it was about 4%; in experiment [5] it was 22%; in experiment [6], 35%; in experiment [10], 34.92%; in experiment [11], 32.18%.
For the compound `CCCc1cc(C)[nH]c(=O)c1CNC(=O)c1cc(-c2ccnc(N3CCN(C)CC3)c2)cc2c1cnn2C(C)C`, the Activity in [12] is 24.15%; in experiment [3], about 8%; in [5], 27%; in experiment [13] it was 24.13%; in experiment [6] it was 20%; in experiment [14], 22.31%. The compound further returned an Activity in experiment [15] of 29.11%.
